Assay outcomes deposited in PubChem BioAssay by several laboratories.
Sampled rows, rich in hits. Any-hit rate of the full collection: about 2.6%.
SENP8 block-1 = SENP8 protease inhibitors, primary screen, biochemical, luminescence; actives 1.2% (n = 330,000); purified SENP8, Z-RLRGG-aminoluciferin cleavage; inhibition, % at 10 µM; Sentrin-specific protease 8 (Homo sapiens), Q96LD8; in the data active = inhibition above about 50%
Target sequence (Q96LD8 whole entry, looked up): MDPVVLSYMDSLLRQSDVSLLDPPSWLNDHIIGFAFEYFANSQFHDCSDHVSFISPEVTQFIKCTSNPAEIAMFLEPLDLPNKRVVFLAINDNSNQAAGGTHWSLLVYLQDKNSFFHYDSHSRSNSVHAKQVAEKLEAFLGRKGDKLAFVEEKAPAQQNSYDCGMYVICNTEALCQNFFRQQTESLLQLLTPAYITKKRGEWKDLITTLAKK
SENP8 block-2 = human SENP8 protease inhibitors, primary screen, biochemical, fluorescence, Nedd8 protein substrate, uHTS | Sentrin-specific protease 8 (Homo sapiens), Q96LD8 | recombinant SENP8 | inhibition, % at 20 µM | actives 0.64% (n = 360,000) | AID 602440, 2012; in the data active = inhibition mostly above about 40%, no sharp cut-off; inactive = mostly below about 27%
SENP7 block = SENP7 protease inhibitors, primary screen, biochemical, luminescence, uHTS; recombinant SENP7, Z-RLRGG-aminoluciferin luminescence, 40 min; actives 1.5% (n = 330,000); inhibition, % at 5 µM; Sentrin-specific protease 7 (Homo sapiens), Q9BQF6; AID 434973, 2010;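 active = inhibition above about 50% at the single test dose, limit read from the data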;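 also: plate controls were DMSO with enzyme for no effect and no enzyme buffer wells for full effect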
Target sequence (Q9BQF6 706-1050 limits assumed): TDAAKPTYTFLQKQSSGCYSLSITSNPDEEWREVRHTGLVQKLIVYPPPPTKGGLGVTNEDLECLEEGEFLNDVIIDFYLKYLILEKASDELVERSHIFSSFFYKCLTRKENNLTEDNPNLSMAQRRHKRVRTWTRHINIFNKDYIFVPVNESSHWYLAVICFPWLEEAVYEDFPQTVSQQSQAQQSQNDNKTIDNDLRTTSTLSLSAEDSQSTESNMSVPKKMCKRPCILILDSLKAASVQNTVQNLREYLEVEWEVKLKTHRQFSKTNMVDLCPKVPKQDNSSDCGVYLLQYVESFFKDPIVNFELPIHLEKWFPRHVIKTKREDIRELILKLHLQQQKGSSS
Platelet DG rel = inhibitors of platelet dense granule secretion, primary screen, cell-based, MLPCN, human platelets | human platelet-rich plasma, SFLLRN dense granule ATP release, luminescence | inhibition, %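 (compounds screened at 7.5 µM in platelet-rich plasma)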 | actives 0.22% (n = 300,000) | AID 1663, 2009;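 active = mean replicate score, as percent of positive control, at or above 50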
SENP1 inh = human SENP1 catalytic domain inhibitors, primary screen, biochemical, FRET, uHTS; recombinant SENP1 catalytic domain, CyPet-SUMO1-YPet FRET cleavage; Sentrin-specific protease 1 (Homo sapiens), Q9P0U3; actives 0.21% (n = 360,000); inhibition, % at 10 µM;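 active = inhibition at least 30% at 10 µM, raw YFP signal under a set limit, fluorescence ratio 0.5 to 1.5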;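 also: 0% = enzyme with DMSO and 100% = no enzyme wells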
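system = hSENP1 catalytic domain, recombinant | reagent = SFCypet-SUMO1-SFYpet substrate at 25 nM | doses = one dose per compound, 10 µM, 0.5% DMSO | incubation = enzyme reaction for 50 min at room temperature, dark | measured by = FRET, CFP and YFP emission | controls = no-enzyme low, enzyme-DMSO high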
SENP6 block = SENP6 protease inhibitors, primary screen, biochemical, luminescence, uHTS. Sentrin-specific protease 6 (Homo sapiens), Q9GZR1. Recombinant SENP6 catalytic domain, aminoluciferin luminescence. inhibition, % at 10 µM. actives 1.8% (n = 330,000);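 active = inhibition above about 50% at the single tested dose, limit read from the data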;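 also: plate controls were DMSO wells with enzyme for no effect and DMSO wells lacking enzyme for full effect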
Numbers without * were called inactive; i = inactive; ? = inconclusive; nt = no result given.

SMILES	SENP8 block-1	SENP8 block-2	SENP7 block	Platelet DG rel	SENP1 inh	SENP6 block
Cn1c(=NC(=O)c2ccccc2[N+](=O)[O-])sc2cc(S(C)(=O)=O)ccc21	-5.6	19.8	57.4*	8.9	-2.0	30.3
O=C(CSc1ccccc1)Nc1ccc(-c2nc3ccccc3[nH]2)cc1	-17.8	-69.6	23.3	-13.2	1.5	-12.5
COC(=O)c1ccc(COc2ccc(C)c(C)c2)o1	28.7	9.6	3.5	2.2	-1.5	36.2
CN1C(=S)SC(N(O)C(=O)Nc2cccc3ccccc23)C1(C)C (centres undefined)	22.6	-432.7	25.6	4.6	-8.0	57.5*
Cc1cccc(NC(=O)c2ccc(N3CCCCC3)c([N+](=O)[O-])c2)n1	47.8	15.4	73.4*	11.2	3.6	76.0*
Cc1ccc(C(=O)Cc2nc3ccccc3[nH]2)cc1	-1.5	-3.0	4.2	-5.0	-24.9	-20.4
COc1cccc2c1C(=O)c1c(O)c3c(c(O)c1C2=O)CC(O)(C(C)=O)CC3OC1CC(O)C(O)C(C)O1 (centres undefined)	nt	50.4*	nt	nt	101.4	nt
Nc1c(S(=O)(=O)c2cccs2)c2nc3ccccc3nc2n1CCc1ccccc1	30.6	nt	27.4	-1.4	nt	53.3*
COc1cc(C(c2c(C)[nH][nH]c2=O)c2c(C)[nH][nH]c2=O)ccc1OC(=O)c1cccc([N+](=O)[O-])c1	-1.4	42.3*	0.2	nt	-0.7	-8.5
O=C(c1ccc2c(c1)OCO2)C1CCCN(C2CCN(CCc3ccccc3)CC2)C1 (centres undefined)	-0.5	-5.4	-7.6	-7.5	-3.6	-9.8
Cc1cc(/C=N/NC(=O)c2cccc([N+](=O)[O-])c2)c(C)n1-c1ccc(Cl)cc1Cl	-2.4	51.5*	3.7	-0.6	-1.4	-0.2
O=C(NN1C(=O)/C(=C/c2ccc(O)c([N+](=O)[O-])c2)SC1=S)c1ccccc1Cl	4.1	23.8	6.9	3.7	31.7*	-18.0
Cc1ccc2cc(C)c3nnc(SCC(=O)N4CCCc5ccccc54)n3c2c1C	4.1	nt	1.4	-4.6	nt	-1.3
CC(=O)Nc1cc(C(=O)N2CCCC2)ccc1Sc1ccc(Cl)cc1	0.7	15.9	4.0	-3.6	-1.9	-11.7
Cc1cc(C(=O)NNC(=S)NCC(C)C)cs1	-2.4	17.8	4.2	-1.9	2.4	6.1
Nc1nonc1C(=O)N/N=C/c1ccc(-c2cccc(C(=O)O)c2)o1	26.9	nt	2.7	9.6	nt	58.0*
Cc1ccccc1-c1cc2nc(-c3ccc([N+](=O)[O-])cc3)cc(=O)n2[nH]1	-1.4	-5.3	9.1	-1.7	5.1	18.3
Cc1ccccc1-c1nnc(-c2cccs2)o1	54.9*	-144.6	55.1*	10.9	2.9	81.6*
Clc1ccc(OCc2nc3ccccc3[nH]2)cc1	56.3*	-2.9	82.4*	4.0	2.7	72.0*
COc1ccc(/C=N/N=C(\N)c2nonc2N)cc1	nt	11.8	nt	67.5*	0.3	nt
COC/C=C/C1=CC2=CC(=O)C(C)(OC(=O)c3cnc4ccccc4n3)C(=O)C2=CN1CC(C)C (centres undefined)	-4.3	53.9*	-4.1	0.6	-11.1	19.9
N#CC1=C(N)C(C#N)(C#N)[C@H](c2ccoc2)[C@H]2CN(Cc3ccccc3)CC=C12	84.0*	-498.3	77.1*	3.9	-13.7	91.4*
COc1ccccc1CNC(=O)C1CCN(C(=O)NC2CCCCC2)CC1	4.4	0.8	-3.6	3.4	0.0	-21.7
Cc1ccccc1NC(=O)CSc1nnc(-c2ccco2)c(-c2ccco2)n1	8.3	41.9*	5.1	2.5	15.1	6.8
O=C(N=Nc1c(O)n(Cc2ccccc2)c2ccccc12)c1ccncc1	-12.0	42.1*	6.7	1.0	2.2	25.9
SMILES	SENP8 block-1	SENP8 block-2	SENP7 block	Platelet DG rel	SENP1 inh	SENP6 block
COc1ccc2c(c1)c(=O)c(C(=O)c1ccccc1)cn2Cc1ccccc1	-5.2	-3.3	-2.3	-0.1	-5.4	-19.2
O=C(O)c1cccc2c1C(=O)c1cc([N+](=O)[O-])cc([N+](=O)[O-])c1-2	nt	43.5*	nt	nt	-2.5	nt
Nc1nc(N)c2c(n1)CN(Cc1ccc(Cl)cc1)C2	nt	-327.2	nt	nt	-14.2	nt
C=CCC(C(=O)OC)(C(=O)OC)c1ccc(C(F)(F)F)cc1[N+](=O)[O-]	-1.5	12.8	7.4	17.3	0.7	1.0
CC1CCC/C(=N/Nc2ccc([N+](=O)[O-])cc2[N+](=O)[O-])C1 (centres undefined)	-17.0	36.9	-7.1	-0.9	1.7	-10.4
CCCOc1ccc(-c2c(C(=O)N/N=C(\C)c3cccnc3)nnn2-c2nonc2N)cc1	1.4	2.7	-13.7	-5.8	2.8	-11.1
CCOC(=O)/C=C/c1ccc2c(c1)S(=O)(=O)N(c1cccc(OC)c1)[C@H]2CC(=O)OCC	-1.6	-41.5	-0.5	7.2	1.6	-9.0
O=C(CSC(=S)N1CCCC1)c1cc(Br)cc(Br)c1O	2.1	nt	4.4	-2.5	nt	7.9
CCOC(=O)c1ccc(NC(=O)CSC(=S)N2CCOCC2)cc1	-0.1	8.5	-5.5	-11.4	0.2	-10.8
Cc1cccc(-c2nc3cc(NC(=O)C4CCCO4)ccc3o2)c1 (centres undefined)	nt	-410.3	nt	59.4*	-2.2	nt
CC1(C(=O)NS(=O)(=O)c2ccc(Cl)cc2)CCN1C(=O)Cc1ccc(-c2ccccc2)cc1 (centres undefined)	nt	3.9	nt	nt	3.2	nt
CCOP(=O)(c1ccccc1)C1(O)CCCCC1 (centres undefined)	-8.7	12.9	-5.1	-18.4	1.5	-26.5
CCN(CC)C(=O)CSc1ncnc2c(-c3ccc(OC)cc3)nsc12	52.4*	nt	34.1	?	nt	50.9*
CCOc1ccc(N/C=C/C(=O)c2ccc(OC)cc2)c([N+](=O)[O-])c1	-9.1	26.5	-5.4	3.6	37.4*	-13.2
CCOC(=O)C1CCN(c2ccc(Cl)nn2)CC1	-1.4	15.8	12.4	0.9	2.1	15.7
Oc1ccc(Br)cc1-c1cc(-c2ccc(Cl)cc2)n[nH]1	-18.8	21.8	4.4	1.2	1.7	1.2
O=C(NC(=S)Nc1ccc([N+](=O)[O-])cc1O)C1CCCCC1	-7.5	24.7	-0.5	-26.0	4.1	-6.6
CN(C)C(=O)c1cc(S(=O)(=O)N(C)C)c(Cl)cc1N1CCCC1	0.8	10.0	0.5	2.8	1.6	-2.7
NC(=O)c1nsc(C(=O)N(Cc2ccc(F)cc2)C(C(=O)NCC2CCCO2)c2ccc(F)cc2)c1N (centres undefined)	-0.2	-320.2	0.8	-3.7	-17.6	8.7
Cc1ccc(-c2cn(-c3ccccc3)c(=S)[nH]2)cc1C	65.9*	11.8	86.5*	-1.4	-0.1	80.7*
COc1ccc(CCNC(=O)CCNS(=O)(=O)c2cccc3nsnc23)cc1OC	5.8	4.8	12.9	-2.7	1.3	-7.0
